Results as given in ChEMBL document CHEMBL1148351, “Probing the pharmacophore for allosteric ligands of muscarinic M2 receptors: SAR and QSAR studies in a series of bisquaternary salts of caracurine V and related ring systems” (J Med Chem, 2004).
Calls of active or inactive are those of the source. No cut-off for these calls is given here.

How the values were obtained:
[1] = biological target: T1, Muscarinic acetylcholine receptor M2 (Sus scrofa) (UniProt P06199); assay: Concentration for half maximal inhibition of [3H]NMS dissociation from muscarinic acetylcholine receptor M2 in porcine heart ventricles
T1 sequence (whole entry): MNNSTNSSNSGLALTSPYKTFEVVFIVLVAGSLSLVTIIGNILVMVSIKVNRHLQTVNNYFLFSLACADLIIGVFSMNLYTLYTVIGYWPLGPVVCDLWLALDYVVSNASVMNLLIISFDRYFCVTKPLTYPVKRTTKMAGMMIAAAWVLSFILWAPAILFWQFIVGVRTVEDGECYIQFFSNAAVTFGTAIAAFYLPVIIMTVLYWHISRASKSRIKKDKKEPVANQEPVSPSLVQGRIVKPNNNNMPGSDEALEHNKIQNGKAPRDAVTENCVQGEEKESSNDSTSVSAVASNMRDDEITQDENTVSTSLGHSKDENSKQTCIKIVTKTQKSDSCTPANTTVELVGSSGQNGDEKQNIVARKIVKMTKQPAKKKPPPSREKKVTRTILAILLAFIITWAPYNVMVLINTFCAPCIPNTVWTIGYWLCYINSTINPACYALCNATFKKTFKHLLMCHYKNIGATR
Summary of the method: (§1)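 Porcine cardiac homogenates, 0.2 nM [3H]NMS in 4 mM Na2HPO4/1 mM KH2PO4 pH 7.4, 23 °C; preincubated 30 min, then dissociation started with 1 μM atropine with or without modulator. Specific binding sampled over 120 min (complete) or at t=0 and 10 min (two-point). Apparent k-1 expressed as % control; four-parameter logistic fit gives EC0.5,diss. Two to four experiments; nonspecific defined by 10^-6 M atropine; filtration, scintillation counting.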

[2] = biological target: T1, Muscarinic acetylcholine receptor M2 (Sus scrofa); assay: Equilibrium binding to muscarinic acetylcholine receptor M2 using [3H]NMS in porcine heart ventricles
[3] = biological target: T1, Muscarinic acetylcholine receptor M2 (Sus scrofa); assay: Effective concentration for half maximal inhibition of [3H]NMS dissociation from Muscarinic acetylcholine receptor M2 in porcine heart ventricles; Non-active; summary of the method: as §1

| pEC0.5 [1] | [3H]NMS equilibrium binding (%) [2] | pEC0.5 [3] | SMILES |
| --- | --- | --- | --- |
| 5.95 | 70.4% |  | COc1ccc(C[N+]23CC[C@@]45c6ccccc6N6[C@@H]7OCC=C8C[N+]9(Cc%10ccc(OC)cc%10)CC[C@]%10%11c%12ccccc%12N([C@@H]%12OCC=C(C2)[C@H](C[C@@H]43)[C@@H]%12[C@H]65)[C@H]%10[C@H]7[C@H]8C[C@@H]%119)cc1 (stereo partly drawn) |
| 7.36 | 103% |  | CC#CC[N@+]12CCC34c5ccccc5N5C6OCC=C7C[N@+]8(CC#CC)CCC9%10c%11ccccc%11N(C%11OCC=C(C1)C(CC32)C%11C54)C9C6C7CC%108 (stereo partly drawn) |
| 6.69 |  |  | C=CC[N+]12CC[C@]34c5cc(OC)c(OC)cc5N5C3[C@@H]3[C@@H](OCC=C(C1)[C@@H]3C[C@@H]42)N1c2cc(OC)c(OC)cc2[C@@]23CC[N+]4(CC=C)CC6=CCO[C@@H]5[C@@H](C12)[C@H]6C[C@@H]34 (stereo partly drawn) |
| 7.7 | 109% |  | C1=CC([N@+]23CCC45c6ccccc6N6C7OCC=C8C[N@+]9(C%10C=CCCC%10)CCC%10%11c%12ccccc%12N(C%12OCC=C(C2)C(CC43)C%12C65)C%10C7C8CC%119)CCC1 (stereo partly drawn) |
| 6.43 | 88.4% |  | O=C1c2ccccc2C(=O)N1CCC[N@+]12CCC34c5ccccc5N5C6OCC=C7C[N@+]8(CCCN9C(=O)c%10ccccc%10C9=O)CCC9%10c%11ccccc%11N(C%11OCC=C(C1)C(CC32)C%11C54)C9C6C7CC%108 (stereo partly drawn) |
| 7.27 | 111% |  | Fc1c(F)c(F)c(C[N@+]23CCC45c6ccccc6N6C7OCC=C8C[N@+]9(Cc%10c(F)c(F)c(F)c(F)c%10F)CCC%10%11c%12ccccc%12N(C%12OCC=C(C2)C(CC43)C%12C65)C%10C7C8CC%119)c(F)c1F (stereo partly drawn) |
| 6.65 | 87.8% |  | NC(=O)C[N+]12CC[C@@]34c5ccccc5N5[C@@H]6OCC=C7C[N+]8(CC(N)=O)CC[C@]9%10c%11ccccc%11N([C@@H]%11OCC=C(C1)[C@H](C[C@@H]32)[C@@H]%11[C@H]54)[C@H]9[C@H]6[C@H]7C[C@@H]%108 (stereo partly drawn) |
| 7.14 | 100% |  | C/C=C/C[N@+]12CCC34c5ccccc5N5C6OCC=C7C[N@+]8(C/C=C/C)CCC9%10c%11ccccc%11N(C%11OCC=C(C1)C(CC32)C%11C54)C9C6C7CC%108 (stereo partly drawn) |
| 8.65 | 116% |  | C=CC[N@@+]12CC[C@@]34c5ccccc5N5/C=C6/[C@H]7C[C@H]8[C@@]9(CC[N@@+]8(CC=C)C/C7=C/CO)c7ccccc7N(/C=C(/[C@@H](C[C@@H]31)/C(=C\CO)C2)[C@H]54)[C@@H]69 |
| 8.07 | 118% |  | OC/C=C1\C[N+]2(C3C=CCCC3)CCC34c5ccccc5N5/C=C6/C7CC8C9(CC[N+]8(C8C=CCCC8)C/C7=C/CO)c7ccccc7N(/C=C(/C1CC32)C54)C69 (stereo not drawn) |
| 6.47 | 100% |  | COc1ccc(C[N+]23CC[C@@]45c6ccccc6N6[C@@H]7OCC=C8C[N+]9(Cc%10ccc(OC)c(OC)c%10)CC[C@]%10%11c%12ccccc%12N([C@@H]%12OCC=C(C2)[C@H](C[C@@H]43)C%12[C@H]65)[C@H]%10[C@H]7[C@H]8C[C@@H]%119)cc1OC (stereo partly drawn) |
| 5.82 | 89% |  | C1=C2C[N@+]3(Cc4ccc5ccccc5c4)CCC45c6ccccc6N6C7OCC=C8C[N@+]9(Cc%10ccc%11ccccc%11c%10)CCC%10%11c%12ccccc%12N(C(OC1)C(C2CC43)C65)C%10C7C8CC%119 (stereo partly drawn) |
| 6.69 | 85.3% |  | N#CC[N+]12CC[C@@]34c5ccccc5N5[C@@H]6OCC=C7C[N+]8(CC#N)CC[C@]9%10c%11ccccc%11N([C@@H]%11OCC=C(C1)[C@H](C[C@@H]32)C%11[C@H]54)[C@H]9[C@H]6[C@H]7C[C@@H]%108 (stereo partly drawn) |
| 6.47 | 99.8% |  | O=[N+]([O-])c1ccc(C[N+]23CC[C@@]45c6ccccc6N6[C@@H]7OCC=C8C[N+]9(Cc%10ccc([N+](=O)[O-])cc%10)CC[C@]%10%11c%12ccccc%12N([C@@H]%12OCC=C(C2)[C@H](C[C@@H]43)C%12[C@H]65)[C@H]%10[C@H]7[C@H]8C[C@@H]%119)cc1 (stereo partly drawn) |
| 5.49 | 6.1% |  | O=C(C[N+]12CC[C@@]34c5ccccc5N5[C@@H]6OCC=C7C[N+]8(CC(=O)c9ccccc9)CC[C@]9%10c%11ccccc%11N([C@@H]%11OCC=C(C1)[C@H](C[C@@H]32)[C@@H]%11[C@H]54)[C@H]9[C@H]6[C@H]7C[C@@H]%108)c1ccccc1 (stereo partly drawn) |
| 7.74 | 81.4% |  | C=CC[N+]12CC[C@@]34c5ccccc5N5[C@@H]6OCC=C7CN8CC[C@]9%10c%11ccccc%11N([C@@H]%11OCC=C(C1)[C@H](C[C@@H]32)[C@@H]%11[C@H]54)[C@H]9[C@H]6[C@H]7C[C@H]8%10 (stereo partly drawn) |
| 8.44 | 104% |  | C[N+]12CC[C@@]34c5ccccc5N5[C@@H]6OCC[C@@H]7C[N+]8(C)CC[C@]9%10c%11ccccc%11N([C@@H]%11OCC[C@H](C1)[C@H](C[C@@H]32)C%11[C@H]54)[C@H]9[C@H]6[C@H]7C[C@@H]%108 (stereo partly drawn) |
| 8.57 | 119% |  | C=CC[N+]12CC[C@@]34c5ccccc5N5/C=C6\C7N(c8ccccc8[C@@]78CC[N+]7(CC=C)C/C(=C/CO)[C@@H]6C[C@@H]87)[C@@H]6OCC=C(C1)[C@H](C[C@@H]32)C6C54 (stereo partly drawn) |
| 7.86 | 110% |  | C1=C2C[N@+]3(CC4CC4)CCC45c6ccccc6N6C7OCC=C8C[N@+]9(CC%10CC%10)CCC%10%11c%12ccccc%12N(C(OC1)C(C2CC43)C65)C%10C7C8CC%119 (stereo partly drawn) |
|  |  | inactive | [O-][N+]12CC[C@@]34c5ccccc5N5[C@@H]6OCC=C7C[N+]8([O-])CC[C@]9%10c%11ccccc%11N([C@@H]%11OCC=C(C1)[C@H](C[C@@H]32)C%11[C@H]54)[C@H]9[C@H]6[C@H]7C[C@@H]%108 (stereo partly drawn) |
| 7.19 | 110% |  | C1=C2C[N+]3(CC4CO4)CC[C@@]45c6ccccc6N6[C@@H]7OCC=C8C[N+]9(CC%10CO%10)CC[C@]%10%11c%12ccccc%12N([C@H](OC1)[C@H](C2C[C@@H]43)[C@H]65)[C@H]%10[C@H]7[C@H]8C[C@@H]%119 (stereo partly drawn) |
| 5.76 | 87% |  | FC(F)(F)c1ccc(C[N+]23CC[C@@]45c6ccccc6N6[C@@H]7OCC=C8C[N+]9(Cc%10ccc(C(F)(F)F)cc%10)CC[C@]%10%11c%12ccccc%12N([C@@H]%12OCC=C(C2)[C@H](C[C@@H]43)[C@@H]%12[C@H]65)[C@H]%10[C@H]7[C@H]8C[C@@H]%119)cc1 (stereo partly drawn) |

| SMILES | pEC0.5 [1] | [3H]NMS equilibrium binding (%) [2] | pEC0.5 [3] |
| --- | --- | --- | --- |
| C[N@@+]12CC[C@@]34c5ccccc5N5/C=C6/[C@H]7C[C@H]8[C@@]9(CC[N@@+]8(C)C/C7=C/CO)c7ccccc7N(/C=C(/[C@@H](C[C@@H]31)/C(=C\CO)C2)[C@H]54)[C@@H]69 | 7.02 | 104% |  |
| C=CC[N+]12CC[C@@]34c5ccccc5N5[C@@H]6OCC=C7C[N+]8(CC=C)CC[C@]9%10c%11ccccc%11N([C@@H]%11OCC=C(C1)[C@H](C[C@@H]32)[C@@H]%11[C@H]54)[C@H]9[C@H]6[C@H]7C[C@@H]%108 (stereo partly drawn) | 7.95 | 109% |  |
| C[N+]12CCC34c5ccccc5N5/C=C6/C7CC8C9(CC[N+]8(C)C/C7=C/CO)c7ccccc7N(/C=C(/C(CC31)/C(=C/CO)C2)C54)C69 (stereo not drawn) | 7.87 | 119% |  |
| C1=C2C[N@+]3(Cc4ccccc4)CCC45c6ccccc6N6C7OCC=C8C[N@+]9(Cc%10ccccc%10)CCC%10%11c%12ccccc%12N(C(OC1)C(C2CC43)C65)C%10C7C8CC%119 (stereo partly drawn) | 7.12 | 86.4% |  |
| C1=C2CN3CC[C@]45c6ccccc6N6[C@@H]7OCC=C8CN9CC[C@]%10%11c%12ccccc%12N([C@H](OC1)[C@@H]([C@H]64)[C@H]2C[C@H]35)[C@H]%10[C@H]7[C@H]8C[C@H]9%11 | 6.36 | 95.8% |  |
| C[N+]12CC[C@@]34c5ccccc5N5[C@@H]6OCC=C7C[N+]8(C)CC[C@]9%10c%11ccccc%11N([C@@H]%11OCC=C(C1)[C@H](C[C@@H]32)[C@@H]%11[C@H]54)[C@H]9[C@H]6[C@H]7C[C@@H]%108 (stereo partly drawn) | 8.09 | 115% |  |
| C#CC[N@+]12CCC34c5ccccc5N5C6OCC=C7C[N@+]8(CC#C)CCC9%10c%11ccccc%11N(C%11OCC=C(C1)C(CC32)C%11C54)C9C6C7CC%108 (stereo partly drawn) | 8.36 | 105% |  |
| Brc1ccc(C[N+]23CC[C@@]45c6ccccc6N6[C@@H]7OCC=C8C[N+]9(Cc%10ccc(Br)cc%10)CC[C@]%10%11c%12ccccc%12N([C@@H]%12OCC=C(C2)[C@H](C[C@@H]43)[C@@H]%12[C@H]65)[C@H]%10[C@H]7[C@H]8C[C@@H]%119)cc1 (stereo partly drawn) | 6.29 | 113% |  |
